From ChEMBL document CHEMBL5653625, “P21-Activated Kinase Inhibitors FRAX486 and IPA3: Inhibition of Prostate Stromal Cell Growth and Effects on Smooth Muscle Contraction in the Human Prostate” (PLoS One, 2016) come the findings set out here.

The species entered for data set [1] is Homo sapiens. The experiment in a line: Inhibition of electric field stimulation induced prostate cancer patient derived human Prostate gland strips contraction assessed as reduction in KCl-induced contraction at 100 uM by organ-bath analysis. It is filed as functional, tissue-based. The gist of the method:
(§1)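 Human prostate strips (6 x 3 x 3 mm) in aerated (95% O2/5% CO2) Krebs-Henseleit, 37°C, pH 7.4, resting tone 4.9 mN after 45 min equilibration; reference contraction to 80 mM KCl, washout, then inhibitor or DMSO added before cumulative noradrenaline, phenylephrine or endothelin concentration-response curves or EFS frequency-response curves; tension expressed as % of KCl contraction.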

Data set [2] is filed under the species Homo sapiens. Description: Inhibition of electric field stimulation induced prostate cancer patient derived human Prostate gland strips contraction assessed as reduction in KCl-induced contraction at 300 uM at 32 Hz frequency by organ-bath analysis. Type of data set: functional, tissue-based. The gist of the method: as §1
Data set [3] is filed under the species Homo sapiens. The experiment in a line: Inhibition of noradrenaline induced prostate cancer patient derived human Prostate gland strips contraction assessed as reduction in KCl-induced contraction at 300 uM by organ-bath analysis. Type of data set: functional, tissue-based. In outline:
as §1

Data set [4] is filed under the species Homo sapiens. The experiment in a line: Inhibition of phenylephrine induced prostate cancer patient derived human Prostate gland strips contraction assessed as reduction in KCl-induced contraction at 300 uM by organ-bath analysis. Type of data set: functional, tissue-based. The gist of the method: as §1
For data set [5], the system named is WPMY-1. The experiment in a line: Inhibition of actin filament organization in human WPMY-1 cells at 1 to 10 uM incubated for 24 hrs by FITC-coupled phalloidin staining based laser scanning microscopy. Type of data set: functional, cell-based. To be noted: dose 1-10 µM. The gist of the method:
(§2)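 Serum-starved WPMY-1 cells grown on chamber slides with inhibitor (1–10 µM) or DMSO for 24 h, then stained for F-actin with FITC-labeled phalloidin and imaged by laser scanning confocal microscopy; filament bundles, protrusions and cell shape judged visually against solvent controls; representative images from 5 independent experiments.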

Data set [6] deals with WPMY-1. The experiment in a line: Inhibition of actin filament organization in human WPMY-1 cells assessed as reduction in degree of actin polymerization at 1 uM incubated for 24 hrs by FITC-coupled phalloidin staining based laser scanning microscopy. Type of data set: functional, cell-based. The gist of the method: as §2
In data set [7] the test system is WPMY-1. Description: Inhibition of actin filament organization in human WPMY-1 cells assessed as degeneration of protrusions at 1 uM incubated for 24 hrs by FITC-coupled phalloidin staining based laser scanning microscopy. It is filed as functional, cell-based. The gist of the method: as §2
The test system of data set [8] is WPMY-1. The experiment in a line: Inhibition of actin filament organization in human WPMY-1 cells at 1 uM incubated for 24 hrs by FITC-coupled phalloidin staining based laser scanning microscopy. It is filed as functional, cell-based. The gist of the method:
as §2

A short description of data set [9]: Inhibition of actin filament organization in human WPMY-1 cells assessed as rounded cell shape without protrusion at 5 to 10 uM incubated for 24 hrs by FITC-coupled phalloidin staining based laser scanning microscopy. The note with it: dose 5-10 µM. It is filed as functional. The gist of the method:
as §2

Data set [10] is described as follows: Cytotoxicity against human WPMY-1 cells assessed as reduction in cell viability at 1 to 10 uM incubated for 24 hrs by WST-8 assay. It is filed as toxicity, cell-based. The note with it: wpmy-1, 24 h, dose 1-10 µM. In general terms: Tetrazolium assays rely on reduction of a dye to a coloured formazan, in cell work by metabolically active cells.
A short description of data set [11]: Cytotoxicity against human WPMY-1 cells assessed as reduction in cell viability at 1 to 10 uM incubated for 24 to 72 hrs by WST-8 assay. It is filed as toxicity, cell-based. The note with it: wpmy-1, 10 µM, TDE = time-dependent effect, dose lower 1 µM, time lower 24 hrs, dose upper 10 µM, time upper 72 hrs.
The nature of data set [12]: Cytotoxicity against human WPMY-1 cells assessed as cell survival rate at 1 uM incubated for 24 to 72 hrs by WST-8 assay. It is filed as toxicity, cell-based. The note with it: time 24-72 hrs, read-out: Survival. The gist of the method: (§3)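 WPMY-1 human prostate stromal cells kept in RPMI 1640 with 10% FCS and 1% penicillin/streptomycin, 37°C, 5% CO2; switched to FCS-free medium before treatment. Seeded 20,000 cells/well, grown 24 h, then exposed to inhibitor or DMSO (1, 5, 10 µM) for 24, 48 or 72 h with separate controls per period. WST-8 (CCK-8) added, absorbance 450 nm after 2 h at 37°C; 5 independent experiments, means ±SEM.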

Data set [13] is described as follows: Cytotoxicity against human WPMY-1 cells assessed as cell survival rate at 10 uM incubated for 48 to 72 hrs by WST-8 assay. Type of data set: toxicity, cell-based. To be noted: time 48-72 hrs, read-out: Survival. The gist of the method:
as §3

Data set [14] can be described thus: Cytotoxicity against human WPMY-1 cells assessed as reduction in cell proliferation at 1 to 10 uM incubated for 24 hrs by EdU incorporation assay. Type of data set: toxicity, cell-based. To be noted: wpmy-1, 24 h, dose 1-10 µM. Also noted: scale not given: the % may be the effect or the level left.
For data set [15], the species on record is Homo sapiens. The experiment in a line: Inhibition of electric field stimulation induced prostate cancer patient derived human Prostate gland strips contraction assessed as reduction in KCl-induced contraction at 10 uM by organ-bath analysis. Type of data set: functional, tissue-based. The gist of the method:
as §1

The species entered for data set [16] is Homo sapiens. Description: Inhibition of electric field stimulation induced prostate cancer patient derived human Prostate gland strips contraction assessed as reduction in KCl-induced contraction at 30 uM at 2 to 32 Hz frequency by organ-bath analysis. Type of data set: functional, tissue-based. In outline: as §1
The species entered for data set [17] is Homo sapiens. Description: Inhibition of endothelin-1 induced prostate cancer patient derived human Prostate gland strips contraction assessed as reduction in KCl-induced contraction at 10 uM by organ-bath analysis. Type of data set: functional, tissue-based. In outline: as §1
Data set [18] is filed under the species Homo sapiens. Description: Inhibition of noradrenaline induced prostate cancer patient derived human Prostate gland strips contraction assessed as reduction in KCl-induced contraction at 30 uM by organ-bath analysis. Type of data set: functional, tissue-based. The gist of the method: as §1
The species entered for data set [19] is Homo sapiens. The experiment in a line: Inhibition of phenylephrine induced prostate cancer patient derived human Prostate gland strips contraction assessed as reduction in KCl-induced contraction at 30 uM by organ-bath analysis. It is filed as functional, tissue-based. In outline:
as §1

Data set [20] is filed under the species Homo sapiens. The experiment in a line: Inhibition of endothelin-1 induced prostate cancer patient derived human Prostate gland strips contraction assessed as reduction in KCl-induced contraction at 30 uM by organ-bath analysis. It is filed as functional, tissue-based. The gist of the method:
as §1

Data set [21] is filed under the species Homo sapiens. Description: Inhibition of endothelin-2 induced prostate cancer patient derived human Prostate gland strips contraction assessed as reduction in KCl-induced contraction at 30 uM by organ-bath analysis. It is filed as functional, tissue-based. In outline: as §1
The nature of data set [22]: Cytotoxicity against human WPMY-1 cells assessed as cell survival rate at 1 uM incubated for 24 hrs by WST-8 assay. Type of data set: toxicity, cell-based. The note with it: read-out: Survival. In outline: as §3
A short description of data set [23]: Cytotoxicity against human WPMY-1 cells assessed as cell survival rate at 5 to 10 uM incubated for 48 to 72 hrs by WST-8 assay. Type of data set: toxicity, cell-based. The note with it: dose lower 5 µM, time lower 48 hrs, dose upper 10 µM, time upper 72 hrs, read-out: Survival. The gist of the method: as §3
Data set [24] concerns the target Serine/threonine-protein kinase PAK 2 (Homo sapiens, UniProt Q13177). The experiment in a line: Inhibition of full length PAK2 (unknown origin) assessed s reduction in substrate phosphorylation using peptide as substrate by FRET based Z-LYTE kinase assay.
Data set [25] deals with Serine/threonine-protein kinase PAK 3 (Homo sapiens, UniProt O75914). The experiment in a line: Inhibition of full length PAK3 (unknown origin) assessed s reduction in substrate phosphorylation using peptide as substrate by FRET based Z-LYTE kinase assay.
Sequence of Serine/threonine-protein kinase PAK 3 (O75914 whole entry): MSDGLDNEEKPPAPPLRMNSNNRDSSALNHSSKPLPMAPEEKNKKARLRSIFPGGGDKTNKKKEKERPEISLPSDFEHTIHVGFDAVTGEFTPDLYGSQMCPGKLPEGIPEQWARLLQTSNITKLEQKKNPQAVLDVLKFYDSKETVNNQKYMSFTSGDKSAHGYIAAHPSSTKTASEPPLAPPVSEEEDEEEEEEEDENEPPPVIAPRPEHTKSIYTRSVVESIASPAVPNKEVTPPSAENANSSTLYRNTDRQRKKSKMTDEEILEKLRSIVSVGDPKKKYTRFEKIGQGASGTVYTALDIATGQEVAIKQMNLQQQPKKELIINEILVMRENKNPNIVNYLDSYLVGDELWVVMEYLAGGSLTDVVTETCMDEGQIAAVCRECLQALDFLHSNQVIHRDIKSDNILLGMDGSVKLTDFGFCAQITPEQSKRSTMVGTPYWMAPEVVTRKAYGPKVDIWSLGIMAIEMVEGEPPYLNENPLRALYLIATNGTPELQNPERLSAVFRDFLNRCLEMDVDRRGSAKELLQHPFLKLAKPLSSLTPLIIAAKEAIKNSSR
Data set [26] in a line: Effect on DISC1 knockdown-elicited synaptic changes in rat cortical neurons assessed as prevention of spine size reduction preincubated for 60 mins followed by APV WD solution addition and measured after 20 mins by immunofluorescence analysis. Type of data set: functional, cell-based. To be noted: cortical neurone.

The source made the active and inactive calls. The rule behind the calls is not given here.

Sequence of Serine/threonine-protein kinase PAK 2 (Q13177 whole entry): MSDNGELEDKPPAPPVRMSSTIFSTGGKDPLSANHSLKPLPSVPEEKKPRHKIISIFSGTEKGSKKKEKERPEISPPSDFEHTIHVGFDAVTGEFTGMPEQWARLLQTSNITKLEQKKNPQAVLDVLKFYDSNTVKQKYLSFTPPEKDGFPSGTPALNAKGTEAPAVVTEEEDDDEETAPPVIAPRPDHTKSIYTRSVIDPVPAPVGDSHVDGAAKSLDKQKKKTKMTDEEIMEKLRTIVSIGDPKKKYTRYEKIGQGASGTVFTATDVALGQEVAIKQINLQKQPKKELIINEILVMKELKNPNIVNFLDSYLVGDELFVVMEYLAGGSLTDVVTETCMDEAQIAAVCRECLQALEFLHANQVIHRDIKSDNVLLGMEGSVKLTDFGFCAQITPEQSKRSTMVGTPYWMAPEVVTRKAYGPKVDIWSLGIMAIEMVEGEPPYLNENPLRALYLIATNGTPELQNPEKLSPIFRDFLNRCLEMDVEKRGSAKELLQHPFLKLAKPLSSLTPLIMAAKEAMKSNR

In the case of `Oc1ccc2ccccc2c1SSc1c(O)ccc2ccccc12`, the inhibition result in [1], in data set [3] and in data set [4] was “inactive” each time. Also, the inhibition entry in [2], in data set [6], in data set [7] and in data set [8] was “Active” each time. Besides, in [5], the inhibition entry is “Dose-Dependent Effect”. For the same compound, the “inhibition (INH)” value in data set [9] came out at 100%. Besides, the figures for the Activity entry in data set [10], in data set [11] and in [14] were “Dose-Dependent Effect”, “Tde” and 41%, respectively. Further, the viability at 1 µM in [12] worked out at 55%. Besides, in data set [13], the viability at 10 µM turned out to be 1%.
One may read the IC50 as the concentration at which inhibition is half-maximal. As usually defined, the EC50 is the concentration at which the effect is half-maximal. As for `CCn1c(=O)c(-c2ccc(Cl)cc2Cl)cc2cnc(Nc3ccc(N4CCNCC4)c(F)c3)nc21`, the inhibition result in data set [15], in data set [17], in [18] and in [19] was “inactive” in each case. In addition, the inhibition result in [16], in data set [20], in data set [21], in data set [6], in [7] and in data set [8] was “Active” in each case. The inhibition entry in data set [5] is “Dose-Dependent Effect”. Besides, the “inhibition (INH)” value in [9] was 100%. In addition, the Activity entry in [10] is on record as “Dose-Dependent Effect”; in [11] it was “Tde”; in data set [14], 45%. Also, the viability at 24 h, 1 µM in data set [22] was found to be 55%. Also, in [23], the viability at up to 10 µM was 1%. The IC50 in [24] and in data set [25] was 10 nM in each case. Also, the EC50 in [26] is 500 nM.
